Laboratory results reported in PMC5935540 (Cell, 2018).
Blank lines part the entries; values can stand above or below the compound they belong to.

Experiments:
NSCLC cell line panel = test: Cell viability dose response in NSCLC cell line panel; format: cell-based, human
Procedure, shortened: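 Viability read after 72 hrs of exposure to test compound at 5 µM, either alone or with HET-0016 at 100 nM. DMSO-treated cells serve as control.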

[1] = no reference given; cited from earlier work
[2] = system: FK-506 binding protein family members (FKBP) 1A, 2, 3,4, and 5; test: Arrayed affinity-selection/mass spectrometry binding assay, control compound; parameters: species or system human; settings: control for the binder selection pipeline; FKBP1A highest signal
ABCG2 = biological target: T1, ABCG2 (Homo sapiens, UniProt Q9UNQ0); test: siRNA depletion of ABCG2 followed by THZ1 treatment; format: cell-based; settings: ABCG2 depletion sensitized resistant cells; H157 cells, THZ1 50nM, 72 hrs
T1 sequence (Q9UNQ0 1-655): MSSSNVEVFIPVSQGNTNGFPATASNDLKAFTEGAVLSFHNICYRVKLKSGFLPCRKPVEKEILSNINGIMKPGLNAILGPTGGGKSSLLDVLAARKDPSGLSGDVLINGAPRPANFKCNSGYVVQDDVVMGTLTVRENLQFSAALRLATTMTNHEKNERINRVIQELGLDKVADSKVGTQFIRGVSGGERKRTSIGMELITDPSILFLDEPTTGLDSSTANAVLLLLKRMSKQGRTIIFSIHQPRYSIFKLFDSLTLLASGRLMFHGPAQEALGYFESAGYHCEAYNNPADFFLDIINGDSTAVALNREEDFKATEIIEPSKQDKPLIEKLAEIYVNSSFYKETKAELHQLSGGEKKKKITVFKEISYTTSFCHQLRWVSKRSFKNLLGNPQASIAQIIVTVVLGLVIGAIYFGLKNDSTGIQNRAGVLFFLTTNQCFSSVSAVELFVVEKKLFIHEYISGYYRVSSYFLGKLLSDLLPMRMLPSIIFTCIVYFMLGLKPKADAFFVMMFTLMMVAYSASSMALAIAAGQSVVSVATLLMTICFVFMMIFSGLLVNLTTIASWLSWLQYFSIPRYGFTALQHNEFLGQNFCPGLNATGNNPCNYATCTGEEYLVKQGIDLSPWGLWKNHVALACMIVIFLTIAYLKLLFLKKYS

Compound: CC(C)Oc1ccc(C(=O)N[C@H](CNC(=O)CN(C)C)Cc2ccc(-c3cn4cccc([C@H](C)O)c4n3)cc2)cc1Cl [SW208097]
- sensitivity (ED50) (NSCLC cell line panel; cell lines with co-occuring mutations in TP53 and KEAP1): low nanomolar
- pharmacokinetics in humans [1]: dose proportional pharmacokinetics

- LC/MS binding signal [2]: strongest signal
Compound: C=CC[C@@H]1/C=C(\C)C[C@H](C)C[C@H](OC)[C@H]2O[C@@](O)(C(=O)C(=O)N3CCCC[C@H]3C(=O)O[C@H](/C(C)=C/[C@@H]3CC[C@@H](O)[C@H](OC)C3)[C@H](C)[C@@H](O)CC1=O)[C@H](C)C[C@@H]2OC [FK-506]

Compound: CCCCc1ccc(N=CNO)c(C)c1 [HET0016]
- effect on SW001286 toxicity (NSCLC cell line panel; SW001286 5µM plus HET-0016 100nM, 72 hrs, two sensitive cell lines): rescued

Compound: CN(C)C/C=C/C(=O)Nc1ccc(C(=O)Nc2cccc(Nc3ncc(Cl)c(-c4c[nH]c5ccccc45)n3)c2)cc1 [THZ1]
- efflux transporter substrate status (ABCG2): ABCG2 substrate
